From ChEMBL document CHEMBL1155695, “Prenylated benzoic acid derivatives from Ferula kuhistanica” (2000)
Calls of active or inactive are those of the source. No cut-off for these calls is given here.

Assays:
Assay type in all cases: functional
Homo sapiens [1] = species on record: Homo sapiens; assay: Immunosuppressive activity against human peripheral mononuclear cells assessed as inhibition of LPS-stimulated IL4 production at 10 ug/mL
Summary of the method: (§1)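 Whole blood from healthy human volunteers was used as the cell source for the immunosuppression screen. Other details follow a previously published method.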

Homo sapiens [2] = species on record: Homo sapiens; assay: Immunosuppressive activity against human peripheral mononuclear cells assessed as inhibition of LPS-stimulated IL2 production at 10 ug/mL; summary of the method: as §1
Homo sapiens [3] = species on record: Homo sapiens; assay: Immunosuppressive activity against human peripheral mononuclear cells assessed as inhibition of LPS-stimulated IFN-gamma production at 10 ug/mL; summary of the method: as §1
[4] = Immunosuppressive activity against human peripheral mononuclear cells assessed as inhibition of LPS-stimulated IL2 production at 0.3 ug/mL; summary of the method: as §1
[5] = Immunosuppressive activity against human peripheral mononuclear cells assessed as inhibition of LPS-stimulated IL4 production at 0.3 ug/mL; summary of the method: as §1
[6] = Immunosuppressive activity against human peripheral mononuclear cells assessed as inhibition of LPS-stimulated IFN-gamma production at 0.3 ug/mL; summary of the method: as §1
[7] = Immunosuppressive activity against human peripheral mononuclear cells assessed as inhibition of LPS-stimulated IL2 production at 3 ug/mL; summary of the method: as §1
[8] = Immunosuppressive activity against human peripheral mononuclear cells assessed as inhibition of LPS-stimulated IL4 production at 3 ug/mL; summary of the method: as §1
[9] = Immunosuppressive activity against human peripheral mononuclear cells assessed as inhibition of LPS-stimulated IFN-gamma production at 3 ug/mL; summary of the method: as §1

Compound	Activity (Homo sapiens [1])	Activity (Homo sapiens [2])	Activity (Homo sapiens [3])	also measured
C/C(=C\Cc1cc(C(=O)O)ccc1O)CC/C=C(\C)CCC(O)C(C)(C)O (racemic)	inactive	inactive	inactive	–
CC(C)=CCCC(C)(O)C(O)CC/C(C)=C/Cc1cc(C(=O)O)ccc1O (stereo not given)	inactive	inactive	inactive	–
C[C@]12C=CC(=O)C=C1CC[C@@H]1[C@@H]2[C@@H](O)C[C@@]2(C)[C@H]1CC[C@]2(O)C(=O)CO [PREDNISOLONE]	–	–	–	inhibition at 0.3 µg/mL [4]: 65.6%; inhibition at 0.3 µg/mL [5]: 55.3%; inhibition at 0.3 µg/mL [6]: 60.2%
C/C(=C\Cc1cc(C(=O)O)ccc1O)CCC(O)[C@]1(C)CC[C@H](C(C)(C)O)O1 (stereo not given in full)	inactive	inactive	inactive	–
CC(C)=CCC/C(C)=C/CC[C@@]1(C)Oc2ccc(C(=O)O)cc2C[C@H]1O (racemic) [KUHISTANOL D]	–	–	–	inhibition at 3 µg/mL [7]: 77.3%; inhibition at 3 µg/mL [8]: 70.3%; inhibition at 3 µg/mL [9]: 61.8%
